Measured values as given in ChEMBL document CHEMBL3739417, “Synthesis and biological evaluation of novel 4,5-disubstituted 2H-1,2,3-triazoles as cis-constrained analogues of combretastatin A-4” (2015).

Experiments:
Format in all cases: functional
[1] = Growth inhibition of human HCT15 cells after 48 hrs by sulforhodamine B assay; conditions: HCT-15, 48 h
Outline: (§1)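 NCI-60 panel screen by SRB assay (Rubinstein method). Percentage growth taken from optical density of SRB colour, read before and 48 hrs after exposure to compound or vehicle control. All analogues first screened at 10^-5 M. Analogues giving 60% growth inhibition at that level in at least eight lines then went to a five-concentration dose-response study.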

MDA-MB-231 = assay: Growth inhibition of human MDA-MB-231 cells after 48 hrs by sulforhodamine B assay; conditions: MDA-MB-231, 48 h; outline: as §1
[2] = Growth inhibition of human SF268 cells after 48 hrs by sulforhodamine B assay; conditions: SF-268, 48 h; outline: as §1
[3] = Growth inhibition of human HCT116 cells after 48 hrs by sulforhodamine B assay; conditions: HCT-116, 48 h; outline: as §1
NCI-H460 = assay: Growth inhibition of human NCI-H460 cells after 48 hrs by sulforhodamine B assay; conditions: NCI-H460, 48 h; outline: as §1
SR = assay: Growth inhibition of human SR cells after 48 hrs by sulforhodamine B assay; outline: as §1
MCF7 = assay: Growth inhibition of human MCF7 cells after 48 hrs by sulforhodamine B assay; conditions: MCF7, 48 h; outline: as §1
U-251 = assay: Growth inhibition of human U251 cells after 48 hrs by sulforhodamine B assay; conditions: U-251, 48 h; outline: as §1
[4] = Growth inhibition of human SF295 cells after 48 hrs by sulforhodamine B assay; conditions: SF-295, 48 h; outline: as §1
[5] = Growth inhibition of human RPMI8226 cells after 48 hrs by sulforhodamine B assay; conditions: RPMI-8226, 48 h; outline: as §1
[6] = Growth inhibition of human NCI-ADR-RES cells after 48 hrs by sulforhodamine B assay; outline: as §1
[7] = Growth inhibition of human UO31 cells after 48 hrs by sulforhodamine B assay; conditions: UO-31, 48 h; outline: as §1
NCI-H23 = assay: Growth inhibition of human NCI-H23 cells after 48 hrs by sulforhodamine B assay; conditions: NCI-H23, 48 h; outline: as §1
HT-29 = assay: Growth inhibition of human HT-29 cells after 48 hrs by sulforhodamine B assay; conditions: HT-29, 48 h; outline: as §1
[8] = Growth inhibition of human HOP92 cells after 48 hrs by sulforhodamine B assay; conditions: HOP-92, 48 h; outline: as §1
[9] = Growth inhibition of human LOXIMVI cells after 48 hrs by sulforhodamine B assay; conditions: LOX IMVI; outline: as §1
[10] = Growth inhibition of human SW620 cells after 48 hrs by sulforhodamine B assay; conditions: SW-620, 48 h; outline: as §1
[11] = Growth inhibition of human HOP62 cells after 48 hrs by sulforhodamine B assay; conditions: HOP-62, 48 h; outline: as §1
SK-MEL-2 = assay: Growth inhibition of human SK-MEL-2 cells after 48 hrs by sulforhodamine B assay; conditions: SK-MEL-2, 48 h; outline: as §1
786-0 = assay: Growth inhibition of human 786-0 cells after 48 hrs by sulforhodamine B assay; conditions: 786-0, 48 h; outline: as §1
[12] = Growth inhibition of human DU145 cells after 48 hrs by sulforhodamine B assay; conditions: DU-145, 48 h; outline: as §1
MDA-MB-435 = assay: Growth inhibition of human MDA-MB-435 cells after 48 hrs by sulforhodamine B assay; conditions: MDA-MB-435, 48 h
Outline: (§2)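 NCI-60 sulforhodamine B screen. Compounds were first tested at a single dose of 10⁻⁵ M; hits, defined as ≥60% growth inhibition in at least eight lines, went on to a five-concentration dose–response. SRB optical density was read before and 48 h after exposure to compound or vehicle. Percentage growth was calculated from OD.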

ACHN = assay: Growth inhibition of human ACHN cells after 48 hrs by sulforhodamine B assay; outline: as §1
CAKI-1 = assay: Growth inhibition of human CAKI-1 cells after 48 hrs by sulforhodamine B assay; conditions: CAKI-1, 48 h; outline: as §1
K562 = assay: Growth inhibition of human K562 cells after 48 hrs by sulforhodamine B assay; conditions: K562, 48 h; outline: as §1
[13] = Growth inhibition of human PC3 cells after 48 hrs by sulforhodamine B assay; conditions: PC-3, 48 h; outline: as §1
[14] = Growth inhibition of human SKOV3 cells after 48 hrs by sulforhodamine B assay; conditions: SK-OV-3, 48 h; outline: as §1
A498 = assay: Growth inhibition of human A498 cells after 48 hrs by sulforhodamine B assay; conditions: A498, 48 h; outline: as §2
CCRF-CEM = assay: Growth inhibition of human CCRF-CEM cells after 48 hrs by sulforhodamine B assay; outline: as §1
A549 = assay: Growth inhibition of human A549/ATCC cells after 48 hrs by sulforhodamine B assay; conditions: A549, 48 h; outline: as §1
MDA-MB-468 = assay: Growth inhibition of human MDA-MB-468 cells after 48 hrs by sulforhodamine B assay; conditions: MDA-MB-468, 48 h; outline: as §1
[15] = Growth inhibition of human HCC2998 cells after 48 hrs by sulforhodamine B assay; conditions: HCC 2998, 48 h; outline: as §1
KM12 = assay: Growth inhibition of human KM12 cells after 48 hrs by sulforhodamine B assay; conditions: KM12, 48 h; outline: as §1
[16] = Growth inhibition of human IGROV1 cells after 48 hrs by sulforhodamine B assay; conditions: IGROV-1, 48 h; outline: as §1
[17] = Growth inhibition of human SNB75 cells after 48 hrs by sulforhodamine B assay; conditions: SNB-75, 48 h; outline: as §1
[18] = Growth inhibition of human OVCAR3 cells after 48 hrs by sulforhodamine B assay; conditions: OVCAR-3, 48 h; outline: as §2
SK-MEL-5 = assay: Growth inhibition of human SK-MEL-5 cells after 48 hrs by sulforhodamine B assay; conditions: SK-MEL-5, 48 h; outline: as §1
[19] = read-out: LD50 (the source's name)

For Clc1ccc(-c2n[nH]nc2-c2ccccn2)c(Cl)c1, the GI50 [1] was 2.93 µM, the CC50 [1, 19] was over 100 µM and the GI50 (MDA-MB-231) was 5.89 µM. It also gave a CC50 (MDA-MB-231; [19]) of over 100 µM, a GI50 [2] of 7.36 µM and a CC50 [2, 19] of over 100 µM. It also gave a GI50 [3] of 2.89 µM, a CC50 [3, 19] of over 100 µM and a GI50 (NCI-H460) of 3.67 µM. The CC50 (NCI-H460; [19]) was over 100 µM, the GI50 (SR) was 5.43 µM and the LC50 (concentration giving 50% net cell kill) (SR; read-out: LD50) was over 100 µM. The GI50 (MCF7) was 2.58 µM, the CC50 (MCF7; [19]) was over 100 µM and the GI50 (U-251) was 5.35 µM. The CC50 (U-251; [19]) was over 100 µM, the GI50 [4] was 3.01 µM and the CC50 [4, 19] was over 100 µM. It also gave a GI50 [5] of 10.7 µM, a CC50 [5, 19] of over 100 µM and a GI50 [6] of 3.92 µM. The CC50 [6, 19] was over 100 µM, the GI50 [7] was 6.84 µM and the LC50 (concentration killing 50% of cells) ([7]; read-out: LD50) was over 100 µM. It also gave a GI50 (NCI-H23) of 9.13 µM, an LC50 (concentration giving 50% cell kill) (NCI-H23; read-out: LD50) of over 100 µM and a GI50 (HT-29) of 4.56 µM. It also gave an LC50 (concentration killing 50% of cells) (HT-29; read-out: LD50) of over 100 µM, a GI50 [8] of 3.28 µM and a CC50 [8, 19] of over 100 µM. It also gave a GI50 [9] of 4.83 µM, a CC50 [9, 19] of over 100 µM and a GI50 [10] of 4.4 µM. It also gave an LD50 (concentration killing 50% of cells) [10] of over 100 µM, a GI50 [11] of 5.32 µM and an LC50 (concentration killing 50% of cells) ([11]; read-out: LD50) of over 100 µM. The GI50 (SK-MEL-2) was 6.52 µM, the CC50 (SK-MEL-2; [19]) was over 100 µM and the GI50 (786-0) was 2.75 µM. It also gave an LC50 (concentration killing 50% of cells) (786-0; read-out: LD50) of over 100 µM, a GI50 [12] of 1.41 µM and a CC50 [12, 19] of over 100 µM. The GI50 (MDA-MB-435) was 2.2 µM, the LC50 (concentration killing 50% of cells) (MDA-MB-435; read-out: LD50) was over 100 µM and the GI50 (ACHN) was 1.75 µM. It also gave a CC50 (ACHN; [19]) of over 100 µM, a GI50 (CAKI-1) of 8.42 µM and a CC50 (CAKI-1; [19]) of over 100 µM. For the same compound, the GI50 (K562) was 5.5 µM, the CC50 (K562; [19]) was over 100 µM and the GI50 [13] was 4.5 µM. For the same compound, the CC50 [13, 19] was over 100 µM, the GI50 [14] was 2.72 µM and the LC50 (concentration killing 50% of cells) ([14]; read-out: LD50) was over 100 µM. It also gave a GI50 (A498) of 3.18 µM, an LC50 (50% net cell kill) (A498; read-out: LD50) of over 100 µM and a GI50 (CCRF-CEM) of 3.38 µM. For the same compound, the LC50 (concentration killing 50% of cells) (CCRF-CEM; read-out: LD50) was over 100 µM, the GI50 (A549) was 4.85 µM and the CC50 (A549; [19]) was over 100 µM. For the same compound, the GI50 (MDA-MB-468) was 3.2 µM, the CC50 (MDA-MB-468; [19]) was over 100 µM and the GI50 [15] was 9.16 µM. The CC50 [15, 19] was over 100 µM, the GI50 (KM12) was 6.87 µM and the LC50 (concentration killing 50% of cells) (KM12; read-out: LD50) was over 100 µM. It also gave a GI50 [16] of 5.94 µM, a CC50 [16, 19] of over 100 µM and a GI50 [17] of 1.58 µM. It also gave a CC50 [17, 19] of over 100 µM, a GI50 [18] of 3.38 µM and an LC50 (concentration giving 50% net cell kill) ([18]; read-out: LD50) of over 100 µM. For the same compound, the GI50 (SK-MEL-5) was 7.89 µM and the CC50 (SK-MEL-5; [19]) was over 100 µM.
